Measurements reported in ChEMBL document CHEMBL1123215, “Arginine-vasopressin analogues with high antidiuretic/vasopressor selectivity. Synthesis, biological activity, and receptor binding affinity of arginine-vasopressin analogues with substitutions in positions 1, 2, 4, 7, and 8” (J Med Chem, 1986).
Positions of bridges follow the written chain, without caps; N, C: chain ends. Non-standard residues stand in square brackets, D forms with d. Residues, ends and D or L forms follow the SMILES beside them. NMeA = CN[C@@H](C)C(=O)O; Mpa = O=C(O)CCS; Sar = CNCC(=O)O

What was measured:
[1] = tested on: Rattus norvegicus; test: Compound was tested for the vasopressor activity against phenoxybenzamine treated rats, after intravenous injection.; type: functional
Procedure, shortened: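 Pressor response measured in rats pretreated with phenoxybenzamine.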

[2] = Ratio of antidiuretic potency vs vasopressor potency; type: functional, Urine
Procedure, shortened: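 Antidiuretic potency from urine conductivity change in hydrated anaesthetized rats after i.v. injection, vasopressor potency in phenoxybenzamine-treated rats, arginine-vasopressin as standard; ratio of the two potencies.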

[3] = tested on: Rattus norvegicus; test: Compound was tested for the antidiuretic activity against hydrated anaesthetized rats, after intravenous injection.; type: functional, Urine
Procedure, shortened: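 Hydrated, anaesthetized rats given intravenous injection; effect measured as change in urine conductivity, with arginine-vasopressin as standard.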

[4] = molecular target: Vasopressin V1 receptor (Rattus norvegicus, UniProt P48974+P30560); test: Binding affinity against plasma membrane from rat liver
Procedure, shortened: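 Rat liver plasma membranes, competition against [3H]AVP, 30 min incubation, bacitracin (1 mg/mL) in standard medium. Apparent KD and slope factor b from weighted nonlinear least-squares logistic fit of displacement curves; mean ±SE of two experiments.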

[5] = molecular target: Vasopressin V2 receptor (Bos taurus, UniProt P48044); test: Binding affinity against plasma membrane from bovine kidney inner medulla; type: tissue-based
Procedure, shortened: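 Competition binding with [3H]AVP to plasma membranes, 30 min incubation; for rat liver membranes the standard medium included bacitracin (1 mg/mL). Apparent KD and slope factor b from weighted nonlinear least-squares fit of displacement curves to logistic curves; [3H]AVP parameters from direct binding. Mean ±SE of two experiments.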

Chain of Vasopressin V2 receptor (P48044 whole entry): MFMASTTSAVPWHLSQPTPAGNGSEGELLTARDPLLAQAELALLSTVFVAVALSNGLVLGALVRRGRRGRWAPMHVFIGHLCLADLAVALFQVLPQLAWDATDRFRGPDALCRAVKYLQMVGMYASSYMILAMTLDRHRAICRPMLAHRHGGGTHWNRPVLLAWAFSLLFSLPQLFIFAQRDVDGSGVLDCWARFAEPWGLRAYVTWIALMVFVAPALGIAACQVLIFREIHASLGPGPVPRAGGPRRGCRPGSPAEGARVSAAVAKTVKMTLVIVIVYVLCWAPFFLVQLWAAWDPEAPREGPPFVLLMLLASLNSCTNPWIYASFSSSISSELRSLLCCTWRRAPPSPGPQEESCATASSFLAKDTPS

Row | Kd [4] [nM] | Kd [5] [nM] | SMILES | Potency [1] [IU mg-1] | Ratio [2] | Potency [3] [IU mg-1]
1 | – | – | C[C@@H](C(=O)N[C@@H](CCCN=C(N)N)C(=O)NCC(N)=O)N(C)C(=O)[C@@H]1CSSC[C@H](N)C(=O)N[C@@H](Cc2ccc(O)cc2)C(=O)N[C@@H](Cc2ccccc2)C(=O)N[C@@H](CCC(N)=O)C(=O)N[C@@H](CC(N)=O)C(=O)N1 | 10.6 | 32 | 343
2 | 53 | 9.4 | CC(C)[C@H]1NC(=O)[C@H](Cc2ccccc2)NC(=O)[C@@H](Cc2ccc(O)cc2)NC(=O)CCSSC[C@@H](C(=O)N(C)[C@@H](C)C(=O)N[C@@H](CCCN=C(N)N)C(=O)NCC(N)=O)NC(=O)[C@H](CC(N)=O)NC1=O | 0.69 | 150 | 103
3 | 420 | 10 | CN(CC(=O)N[C@H](CCCN=C(N)N)C(=O)NCC(N)=O)C(=O)[C@@H]1CSSC[C@H](N)C(=O)N[C@@H](Cc2ccc(O)cc2)C(=O)N[C@@H](Cc2ccccc2)C(=O)N[C@@H](CCC(N)=O)C(=O)N[C@@H](CC(N)=O)C(=O)N1 [listing 1 of 2 here] | – | – | –
4 | – | – | CN(CC(=O)N[C@H](CCCN=C(N)N)C(=O)NCC(N)=O)C(=O)[C@@H]1CSSC[C@H](N)C(=O)N[C@@H](Cc2ccc(O)cc2)C(=O)N[C@@H](Cc2ccccc2)C(=O)N[C@@H](CCC(N)=O)C(=O)N[C@@H](CC(N)=O)C(=O)N1 [listing 2 of 2 here] | 0.04 | 1400 | 56
5 | 280 | 21 | C[C@@H](C(=O)N[C@H](CCCN=C(N)N)C(=O)NCC(N)=O)N(C)C(=O)[C@@H]1CSSC[C@H](N)C(=O)N[C@@H](Cc2ccc(O)cc2)C(=O)N[C@@H](Cc2ccccc2)C(=O)N[C@@H](CCC(N)=O)C(=O)N[C@@H](CC(N)=O)C(=O)N1 [listing 1 of 2 here] | – | – | –
6 | – | – | C[C@@H](C(=O)N[C@H](CCCN=C(N)N)C(=O)NCC(N)=O)N(C)C(=O)[C@@H]1CSSC[C@H](N)C(=O)N[C@@H](Cc2ccc(O)cc2)C(=O)N[C@@H](Cc2ccccc2)C(=O)N[C@@H](CCC(N)=O)C(=O)N[C@@H](CC(N)=O)C(=O)N1 [listing 2 of 2 here] | 0.11 | 630 | 69
7 | – | – | CN(CC(=O)N[C@@H](CCCN=C(N)N)C(=O)NCC(N)=O)C(=O)[C@@H]1CSSC[C@H](N)C(=O)N[C@@H](Cc2ccc(O)cc2)C(=O)N[C@@H](Cc2ccccc2)C(=O)N[C@@H](CCC(N)=O)C(=O)N[C@@H](CC(N)=O)C(=O)N1 | 3.6 | 52 | 188
8 | 290 | 51 | C[C@@H](C(=O)N[C@H](CCCN=C(N)N)C(=O)NCC(N)=O)N(C)C(=O)[C@@H]1CSSCCC(=O)N[C@@H](Cc2ccc(O)cc2)C(=O)N[C@@H](Cc2ccccc2)C(=O)N[C@@H](CCC(N)=O)C(=O)N[C@@H](CC(N)=O)C(=O)N1 [listing 1 of 2 here] | – | – | –
9 | – | – | C[C@@H](C(=O)N[C@H](CCCN=C(N)N)C(=O)NCC(N)=O)N(C)C(=O)[C@@H]1CSSCCC(=O)N[C@@H](Cc2ccc(O)cc2)C(=O)N[C@@H](Cc2ccccc2)C(=O)N[C@@H](CCC(N)=O)C(=O)N[C@@H](CC(N)=O)C(=O)N1 [listing 2 of 2 here] | 0.07 | 5260 | 368.5
10 | 160 | 8.7 | CN(CC(=O)N[C@H](CCCN=C(N)N)C(=O)NCC(N)=O)C(=O)[C@@H]1CSSCCC(=O)N[C@@H](Cc2ccc(O)cc2)C(=O)N[C@@H](Cc2ccccc2)C(=O)N[C@@H](CCC(N)=O)C(=O)N[C@@H](CC(N)=O)C(=O)N1 [listing 1 of 2 here] | – | – | –
11 | – | – | CN(CC(=O)N[C@H](CCCN=C(N)N)C(=O)NCC(N)=O)C(=O)[C@@H]1CSSCCC(=O)N[C@@H](Cc2ccc(O)cc2)C(=O)N[C@@H](Cc2ccccc2)C(=O)N[C@@H](CCC(N)=O)C(=O)N[C@@H](CC(N)=O)C(=O)N1 [listing 2 of 2 here] | 0.01 | 2145 | 214.5
12 | 110 | 110 | C[C@@H](C(=O)N[C@@H](CCCN=C(N)N)C(=O)NCC(N)=O)N(C)C(=O)[C@@H]1CSSC[C@H](N)C(=O)N[C@@H](Cc2ccccc2)C(=O)N[C@@H](Cc2ccccc2)C(=O)N[C@@H](CCC(N)=O)C(=O)N[C@@H](CC(N)=O)C(=O)N1 (H-CFFQNC[NMeA]RG-NH2; disulfide 1-6) [listing 1 of 2 here] | – | – | –
13 | – | – | C[C@@H](C(=O)N[C@@H](CCCN=C(N)N)C(=O)NCC(N)=O)N(C)C(=O)[C@@H]1CSSC[C@H](N)C(=O)N[C@@H](Cc2ccccc2)C(=O)N[C@@H](Cc2ccccc2)C(=O)N[C@@H](CCC(N)=O)C(=O)N[C@@H](CC(N)=O)C(=O)N1 (H-CFFQNC[NMeA]RG-NH2; disulfide 1-6) [listing 2 of 2 here] | 0.57 | 25 | 14.5
14 | 170 | 44 | CN(CC(=O)N[C@@H](CCCNC(=N)N)C(=O)NCC(N)=O)C(=O)[C@@H]1CSSC[C@H](N)C(=O)N[C@@H](Cc2ccccc2)C(=O)N[C@@H](Cc2ccccc2)C(=O)N[C@@H](CCC(N)=O)C(=O)N[C@@H](CC(N)=O)C(=O)N1 (H-CFFQNC[Sar]RG-NH2; disulfide 1-6) | – | – | –
15 | – | – | CN(CC(=O)N[C@@H](CCCN=C(N)N)C(=O)NCC(N)=O)C(=O)[C@@H]1CSSC[C@H](N)C(=O)N[C@@H](Cc2ccccc2)C(=O)N[C@@H](Cc2ccccc2)C(=O)N[C@@H](CCC(N)=O)C(=O)N[C@@H](CC(N)=O)C(=O)N1 (H-CFFQNC[Sar]RG-NH2; disulfide 1-6) | 0.17 | 230 | 39.6
16 | 310 | 33 | CC(C)[C@@H]1NC(=O)[C@H](Cc2ccccc2)NC(=O)[C@H](Cc2ccc(O)cc2)NC(=O)[C@@H](N)CSSC[C@@H](C(=O)N(C)[C@@H](C)C(=O)N[C@@H](CCCNC(=N)N)C(=O)NCC(N)=O)NC(=O)[C@H](CC(N)=O)NC1=O (H-CYFVNC[NMeA]RG-NH2; disulfide 1-6) | – | – | –
17 | 110 | 9.4 | CC(C)[C@@H]1NC(=O)[C@H](Cc2ccccc2)NC(=O)[C@H](Cc2ccc(O)cc2)NC(=O)[C@@H](N)CSSC[C@@H](C(=O)N(C)CC(=O)N[C@@H](CCCNC(=N)N)C(=O)NCC(N)=O)NC(=O)[C@H](CC(N)=O)NC1=O (H-CYFVNC[Sar]RG-NH2; disulfide 1-6) | – | – | –
18 | – | – | CC(C)[C@@H]1NC(=O)[C@H](Cc2ccccc2)NC(=O)[C@H](Cc2ccc(O)cc2)NC(=O)[C@@H](N)CSSC[C@@H](C(=O)N(C)CC(=O)N[C@@H](CCCN=C(N)N)C(=O)NCC(N)=O)NC(=O)[C@H](CC(N)=O)NC1=O (H-CYFVNC[Sar]RG-NH2; disulfide 1-6) | 34.7 | 8 | 270
19 | 27 | 1.4 | CC(C)[C@@H]1NC(=O)[C@H](Cc2ccccc2)NC(=O)[C@H](Cc2ccc(O)cc2)NC(=O)CCSSC[C@@H](C(=O)N(C)CC(=O)N[C@@H](CCCN=C(N)N)C(=O)NCC(N)=O)NC(=O)[C@H](CC(N)=O)NC1=O ([Mpa]YFVNC[Sar]RG-NH2; disulfide 1-6) [listing 1 of 2 here] | – | – | –
20 | – | – | CC(C)[C@@H]1NC(=O)[C@H](Cc2ccccc2)NC(=O)[C@H](Cc2ccc(O)cc2)NC(=O)CCSSC[C@@H](C(=O)N(C)CC(=O)N[C@@H](CCCN=C(N)N)C(=O)NCC(N)=O)NC(=O)[C@H](CC(N)=O)NC1=O ([Mpa]YFVNC[Sar]RG-NH2; disulfide 1-6) [listing 2 of 2 here] | 0.4 | 1380 | 552
21 | – | – | N=C(N)NCCC[C@H](NC(=O)[C@@H]1CCCN1C(=O)[C@@H]1CSSC[C@H](N)C(=O)N[C@@H](Cc2ccc(O)cc2)C(=O)N[C@@H](Cc2ccccc2)C(=O)N[C@@H](CCC(N)=O)C(=O)N[C@@H](CC(N)=O)C(=O)N1)C(=O)NCC(N)=O [VASOPRESSIN] | – | – | 323
